Measured values published in ChEMBL document CHEMBL1143979, “1-, 3- and 8-substituted-9-deazaxanthines as potent and selective antagonists at the human A2B adenosine receptor” (Bioorg Med Chem, 2008).
Where “and” joins values, the source holds several entries; their conditions need not be identical. Equal entries are not always repeated.

Assays:
Adenosine receptor A2b = biological target: T1, Adenosine receptor A2b (Homo sapiens, UniProt P29275); test: Displacement of [3H]DPCPX from human adenosine A2B receptor expressed in HEK293 cells; type: cell-based
T1 sequence (P29275 whole entry): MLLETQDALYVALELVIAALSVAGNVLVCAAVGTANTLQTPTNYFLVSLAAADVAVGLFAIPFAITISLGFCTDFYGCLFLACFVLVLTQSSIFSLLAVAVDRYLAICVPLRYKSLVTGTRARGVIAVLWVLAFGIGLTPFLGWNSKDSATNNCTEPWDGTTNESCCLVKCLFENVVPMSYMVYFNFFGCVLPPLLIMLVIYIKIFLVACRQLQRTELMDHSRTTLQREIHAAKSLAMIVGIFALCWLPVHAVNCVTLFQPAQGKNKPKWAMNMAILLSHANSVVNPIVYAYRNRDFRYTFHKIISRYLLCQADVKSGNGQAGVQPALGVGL

Adenosine receptor A2a = Adenosine receptor A2a (Homo sapiens, UniProt P29274); test: Displacement of [3H]ZM-241385 from human adenosine A2A receptor expressed in CHO cells; type: cell-based
Summary of the method: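 Competition binding at cloned human receptors: [3H]DPCPX for A1 and A2B, [3H]ZM241385 for A2A, [3H]NECA for A3. Screening compounds are reported as % radioligand displacement at one concentration. SEM below 10%.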

Homo sapiens = species: Homo sapiens; test: Selectivity index, ratio for human adenosine A2A receptor to human adenosine A2B receptor

Sequence of Adenosine receptor A2a (P29274 whole entry): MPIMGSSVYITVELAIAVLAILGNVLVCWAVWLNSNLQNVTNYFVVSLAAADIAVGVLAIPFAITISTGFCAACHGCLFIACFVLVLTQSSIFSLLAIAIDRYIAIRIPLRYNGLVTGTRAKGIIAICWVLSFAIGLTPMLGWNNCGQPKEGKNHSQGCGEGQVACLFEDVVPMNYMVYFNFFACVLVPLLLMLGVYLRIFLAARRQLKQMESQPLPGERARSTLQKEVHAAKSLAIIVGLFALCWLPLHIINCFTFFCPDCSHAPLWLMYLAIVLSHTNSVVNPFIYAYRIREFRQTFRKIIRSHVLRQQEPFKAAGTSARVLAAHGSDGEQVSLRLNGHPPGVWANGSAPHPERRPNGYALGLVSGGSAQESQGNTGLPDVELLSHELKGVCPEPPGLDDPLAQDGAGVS

| Ki (Adenosine receptor A2b; read-out: Log Ki (converted)) | Ki (Adenosine receptor A2a) | Ratio (Homo sapiens) | Ki (Adenosine receptor A2b; read-out: Ki) | SMILES |
| --- | --- | --- | --- | --- |
| 0.0309 µM | 0.871 µM | 28.2 | – | COc1ccc(C2CCN(C(=O)COc3ccc(-c4cc5c([nH]4)c(=O)n(C)c(=O)n5C)cc3OC)CC2)cc1 |
| 0.00417 µM | 0.132 µM | 31.6 | – | Cn1c(=O)c2[nH]c(-c3ccc(OCC(=O)N4CCN(c5ccc(C(F)(F)F)cc5)CC4)cc3)cc2n(C)c1=O |
| 0.00417 µM | 0.174 µM | 41.7 | – | CCCn1c(=O)c2[nH]c(-c3ccc(OCC(=O)N4CCN(c5ccc(C(F)(F)F)cc5)CC4)cc3)cc2n(CCC)c1=O |
| 0.0513 µM | 1.58 µM | 30.9 | – | CCCn1c(=O)c2[nH]c(-c3ccc(OCC(=O)N4CCN(C(c5ccccc5)c5ccccc5)CC4)cc3)cc2n(CCC)c1=O |
| 0.00575 µM | 0.631 µM | 106 | – | CCCn1c(=O)n(C)c(=O)c2[nH]c(-c3ccc(OCC(=O)N4CCN(c5nc6ccc(Cl)cc6s5)CC4)cc3)cc21 |
| – | 0.115 µM | 75.9 | 0.0015 µM | CCCn1c(=O)c2[nH]c(-c3ccc(OCC(=O)N4CCN(c5cccc(Cl)c5)CC4)cc3)cc2n(CCC)c1=O |
| 0.17 µM | 6.76 µM | 39 | – | COc1cc(-c2cc3c([nH]2)c(=O)n(C)c(=O)n3C)ccc1OCC(=O)N1CCc2ccccc2C1 |
| 0.0214 µM | 1.05 µM | 40.7 | – | CCCn1c(=O)c2[nH]c(-c3ccc(OCC(=O)N4CCC(c5ccccc5)(c5ccccc5)CC4)cc3)cc2n(CCC)c1=O |
| – | 1.02 µM | 398 | 0.0025 µM | CCCn1c(=O)n(C)c(=O)c2[nH]c(-c3ccc(OCC(=O)N4CCC(c5ccccc5)CC4)cc3)cc21 |
| – | 0.389 µM | 213 | 0.002 µM | Cc1ccc(N2CCN(C(=O)C(C)Oc3ccc(-c4cc5c([nH]4)c(=O)n(C)c(=O)n5C)cc3)CC2)cc1 (stereo not drawn) |
| 0.00955 µM | 0.24 µM | 25 | – | O=C(COc1ccc(-c2cc3c([nH]2)c(=O)n(CC2CC2)c(=O)n3CC2CC2)cc1)N1CCc2ccccc2C1 |
| 0.00339 µM | 0.398 µM | 117 | – | Cn1c(=O)c2[nH]c(-c3ccc(OCC(=O)N4CCN(c5ccc(Cl)cc5)CC4)cc3)cc2n(C)c1=O |
| 0.0275 µM | 0.617 µM | 22 | – | Cn1c(=O)c2[nH]c(-c3ccc(OCC(=O)N4CCN(c5ccc(O)cc5)CC4)cc3)cc2n(C)c1=O |
| 0.00603 µM | 0.479 µM | 79 | – | CCCn1c(=O)n(C)c(=O)c2[nH]c(-c3ccc(OCC(=O)N4CCN(c5cccc(Cl)c5)CC4)cc3)cc21 |
| – | 0.155 µM | 55 | 0.003 µM | Cn1c(=O)c2[nH]c(-c3ccc(OCC(=O)N4CCN(c5cccc(Cl)c5)CC4)cc3)cc2n(C)c1=O |
| 0.0257 µM | 0.708 µM | 27.5 | – | CCCn1c(=O)n(C)c(=O)c2[nH]c(-c3ccc(OCC(=O)N4CCN(c5ccccc5)CC4)cc3)cc21 |
| 0.00631 µM | 0.355 µM | 56 | – | Cn1c(=O)c2[nH]c(-c3ccc(OCC(=O)N4CCN(c5ccccc5Cl)CC4)cc3)cc2n(C)c1=O |
| 0.0049 µM | 0.398 µM | 81 | – | COCCn1c(=O)c2[nH]c(-c3ccc(OCC(=O)N4CCN(c5ccccc5)CC4)cc3)cc2n(CCOC)c1=O |
| 0.0257 µM | 0.692 µM | 26.9 | – | CCn1c(=O)c2[nH]c(-c3ccc(OCC(=O)N4CCN(c5ccccc5)CC4)cc3)cc2n(CC)c1=O |
| 0.00813 µM | 0.269 µM | 26 | – | CC(Oc1ccc(-c2cc3c([nH]2)c(=O)n(C)c(=O)n3C)cc1)C(=O)N1CCN(c2ccc(Br)cc2)CC1 (stereo not drawn) |
| 0.00631 µM | 0.355 µM | 56 | – | Cn1c(=O)c2[nH]c(-c3ccc(OCC(=O)N4CCN(c5ccc(C#N)cc5)CC4)cc3)cc2n(C)c1=O |

The remaining lines, values behind:

| SMILES | Ki (Adenosine receptor A2b; read-out: Log Ki (converted)) | Ki (Adenosine receptor A2a) | Ratio (Homo sapiens) | Ki (Adenosine receptor A2b; read-out: Ki) |
| --- | --- | --- | --- | --- |
| CCCn1c(=O)c2[nH]c(-c3ccc(OCC(=O)N4CCN(c5ccccc5)CC4)cc3)cc2n(CCC)c1=O | 0.00479 µM | 0.162 µM | 33.8 | – |
| Cn1c(=O)c2[nH]c(-c3ccc(OCC(=O)N4CCN(c5ncccn5)CC4)cc3)cc2n(C)c1=O | 0.0135 µM | 0.417 µM | 30.9 | – |
| CCCn1c(=O)n(C)c(=O)c2[nH]c(-c3ccc(OCC(=O)N4CCC(c5ccc(OC)cc5)CC4)cc3)cc21 | 0.00912 µM | 0.398 µM | 43.7 | – |
| CCCn1c(=O)n(C)c(=O)c2[nH]c(-c3ccc(OC(C)(C)C(=O)N4CCN(c5ccccc5)CC4)cc3)cc21 | 0.00417 µM | 0.562 µM | 135 | – |
| COc1cc(-c2cc3c([nH]2)c(=O)n(C)c(=O)n3C)ccc1OCC(=O)N1CCN(c2ccccc2)CC1 | 0.0575 µM | 1.45 µM | 25.1 | – |
| CC(Oc1ccc(-c2cc3c([nH]2)c(=O)n(C)c(=O)n3C)cc1)C(=O)N1CCN(c2ccccc2Cl)CC1 (stereo not drawn) | 0.0708 µM | 0.741 µM | 10.5 | – |
| O=C(COc1ccc(-c2cc3c([nH]2)c(=O)n(CC2CC2)c(=O)n3CC2CC2)cc1)N1CCN(c2ccccc2)CC1 | 0.0117 µM | 0.049 µM | 4.2 | – |
| CCCn1c(=O)c2[nH]c(-c3ccc(OCC(=O)N4CCN(c5ccccc5)CC4)cc3)cc2n(C)c1=O | 0.0132 µM | 0.316 µM | 24 | – |
| CC(Oc1ccc(-c2cc3c([nH]2)c(=O)n(C)c(=O)n3C)cc1)C(=O)N1CCN(c2ccccc2)CC1 (stereo not drawn) | 0.0204 µM | 0.355 µM | 17.4 | – |
| CCCn1c(=O)n(C)c(=O)c2[nH]c(-c3ccc(OCC(=O)N4CCC(c5ccccc5OC)CC4)cc3)cc21 | 0.00617 µM | 0.407 µM | 66.1 | – |
| CCCn1c(=O)c2[nH]c(-c3ccc(OCC(=O)N4CCN(Cc5ccccc5)CC4)cc3)cc2n(CCC)c1=O | 0.00617 µM | 0.257 µM | 41.7 | – |
| CCCn1c(=O)c2[nH]c(-c3ccc(OCC(=O)N4CCN(c5ccccc5Cl)CC4)cc3)cc2n(CCC)c1=O | 0.00692 µM | 0.038 µM | 5.5 | – |
| CCCn1c(=O)c2[nH]c(-c3ccc(OCC(=O)N4CCC(c5ccccc5)CC4)cc3)cc2n(CCC)c1=O | 0.0209 µM | 0.589 µM | 28.2 | – |
| COc1ccc(N2CCN(C(=O)COc3ccc(-c4cc5c([nH]4)c(=O)n(C)c(=O)n5C)cc3)CC2)cc1 | 0.0132 µM | 0.17 µM | 12.9 | – |
| CCCn1c(=O)c2[nH]c(-c3ccc(OC(C)C(=O)N4CCc5ccccc5C4)cc3)cc2n(CCC)c1=O (stereo not drawn) | 0.00468 µM | 0.158 µM | 33.9 | – |
| Cn1c(=O)c2[nH]c(-c3ccc(OCC(=O)N4CCN(c5nc6cc(Cl)ccc6s5)CC4)cc3)cc2n(C)c1=O | 0.00363 µM | 0.182 µM | 50.1 | – |

| SMILES | Ki (Adenosine receptor A2b; read-out: Log Ki (converted)) | Ki (Adenosine receptor A2a) | Ratio (Homo sapiens) | Ki (Adenosine receptor A2b; read-out: Ki) |
| --- | --- | --- | --- | --- |
| CCCn1c(=O)c2[nH]c(-c3ccc(OCC(=O)N4CCc5ccccc5C4)cc3)cc2n(CCC)c1=O | 0.00229 µM | 0.0933 µM | 40.7 | – |
| Cn1c(=O)c2[nH]c(-c3ccc(OCC(=O)N4CCC(O)(c5ccc(Cl)cc5)CC4)cc3)cc2n(C)c1=O | 0.00288 µM | 0.324 µM | 112 | – |
| COc1ccccc1N1CCN(C(=O)COc2ccc(-c3cc4c([nH]3)c(=O)n(C)c(=O)n4C)cc2)CC1 | 0.0513 µM | 2.34 µM | 45.7 | – |
| CCCn1c(=O)c2[nH]c(-c3ccc(OCC(=O)N4CCN(c5nc6ccc(Cl)cc6s5)CC4)cc3)cc2n(CCC)c1=O | 0.0105 µM | 0.813 µM | 77.6 | – |
| Cn1c(=O)c2[nH]c(-c3ccc(OCC(=O)N4CCC(c5ccccc5)CC4)cc3)cc2n(C)c1=O | 0.0123 µM | 0.794 µM | 64.6 | – |
| CN1CCN(C(=O)COc2ccc(-c3cc4c([nH]3)c(=O)n(C)c(=O)n4C)cc2)CC1 | 0.174 µM | 0.794 µM | 4.05 | – |
| CCCn1c(=O)c2[nH]c(-c3ccc(OCC(=O)N4CCN(C(=O)OCc5ccccc5)CC4)cc3)cc2n(CCC)c1=O | 0.0389 µM | 0.151 µM | 3.9 | – |
| CCCn1c(=O)n(C)c(=O)c2[nH]c(-c3ccc(OCC(=O)N4CCN(c5c(Cl)cncc5Cl)CC4)cc3)cc21 | 0.00427 µM | 0.646 µM | 151 | – |
| Cn1c(=O)c2[nH]c(-c3ccc(OCC(=O)N4CCN(Cc5ccccc5)CC4)cc3)cc2n(C)c1=O | 0.0537 µM | 1.55 µM | 28.8 | – |
| CCCn1c(=O)c2[nH]c(-c3ccc(OC(C)C(=O)N4CCN(c5ccccc5)CC4)cc3)cc2n(CCC)c1=O (stereo not drawn) | 0.00661 µM | 0.24 µM | 36.3 | – |
| CCCn1c(=O)c2[nH]c(-c3ccc(OCC(=O)N4CCN(c5ccccc5Cl)CC4)cc3)cc2n(C)c1=O | 0.0692 µM | 0.224 µM | 3.2 | – |
| Cn1c(=O)c2[nH]c(-c3ccc(OCC(=O)N4CCN(c5ccc(Br)cc5)CC4)cc3)cc2n(C)c1=O | 0.00347 µM | 0.115 µM | 33.1 | – |
| CCCn1c(=O)n(C)c(=O)c2[nH]c(-c3ccc(OCC(=O)N4CCc5ccccc5C4)cc3)cc21 | 0.0145 µM and 0.00724 µM | 0.209 µM and 1 µM | – | – |
| CCCn1c(=O)c2[nH]c(-c3ccc(OCC(=O)N4CCC(O)(c5ccccc5)CC4)cc3)cc2n(CCC)c1=O | 0.0135 µM | 1.15 µM | 85.1 | – |
| CCCn1c(=O)c2[nH]c(-c3ccc(OCC(=O)N4CCN(c5c(Cl)cncc5Cl)CC4)cc3)cc2n(CCC)c1=O | 0.00759 µM | 0.0741 µM | 9.8 | – |
| Cn1c(=O)c2[nH]c(-c3ccc(OCC(=O)N4CCC(C(=O)c5ccc(F)cc5)CC4)cc3)cc2n(C)c1=O | 0.0112 µM | 0.302 µM | 26.9 | – |
